Reference: ChEMBL document CHEMBL3596119, “Synthesis and biological characterization of a promising F-18 PET tracer for vesicular acetylcholine transporter” (Bioorg Med Chem, 2015)

Experiments:
Bone [1] = experiment: Biodistribution in Sprague-Dawley rat bone at 2.2 MBq/120 uL, iv after 60 mins by gamma counting; format: ADME, organism-based, Bone element; settings: in vivo, 1 h
Outline: (§1)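 Adult male SD rats, isoflurane (2-3%)/oxygen anesthesia, tail-vein injection of ~2.2 MBq/120 μL tracer in 10% ethanol in saline; euthanized under anesthesia at the stated time (n = 4 per time point). Brain dissected into regions, remainder kept for total brain; organs, blood, bone collected and weighed, gamma-counted against a standard dilution of injectate; %ID/g calculated.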

Rattus norvegicus [2] = experiment: Biodistribution in Sprague-Dawley rat total brain at 2.2 MBq/120 uL, iv after 120 mins by gamma counting; format: ADME, organism-based; settings: in vivo, 2 h; outline: as §1
Pancreas = experiment: Biodistribution in Sprague-Dawley rat pancreas at 2.2 MBq/120 uL, iv after 120 mins by gamma counting; format: ADME, organism-based; settings: in vivo, 2 h; outline: as §1
Blood [3] = experiment: Biodistribution in Sprague-Dawley rat blood at 2.2 MBq/120 uL, iv after 5 mins by gamma counting; format: ADME, organism-based; settings: in vivo; outline: as §1
Kidney [4] = experiment: Biodistribution in Sprague-Dawley rat kidney at 2.2 MBq/120 uL, iv after 5 mins by gamma counting; format: ADME, organism-based; settings: in vivo; outline: as §1
[5] = Drug uptake in cynomolgus monkey striatum at 296 to 410 MBq administered via venous catheter after 120 mins by microPET imaging; format: ADME, Macaca fascicularis; settings: in vivo, iv, 2 h
Outline: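 Male cynomolgus monkeys (6-8 kg) were fasted 12 h, induced with ketamine/glycopyrrolate i.m., then kept on 0.75-2.0% isoflurane at 37 °C. After a transmission scan for attenuation correction, a 2 h dynamic microPET scan was acquired. Framing was 3×1, 4×2, 3×3, 20×5 min. Striatal uptake was read as SUV from time-activity curves, with cerebellum as reference.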

Lung [6] = experiment: Biodistribution in Sprague-Dawley rat lung at 2.2 MBq/120 uL, iv after 5 mins by gamma counting; format: ADME, organism-based; settings: in vivo; outline: as §1
Striatum [7] = experiment: Biodistribution in Sprague-Dawley rat striatum at 2.2 MBq/120 uL, iv after 120 mins by gamma counting; format: ADME, organism-based; settings: in vivo, 2 h; outline: as §1
Rattus norvegicus [8] = experiment: Biodistribution in Sprague-Dawley rat total brain at 2.2 MBq/120 uL, iv after 5 mins by gamma counting; format: ADME, organism-based; settings: in vivo
Outline: (§2)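 Injected by tail vein in 10% ethanol in saline into adult male SD rats under 2-3% isoflurane/oxygen anesthesia. Rats were killed under anesthesia, n = 4 per time point. Total brain and other tissues were weighed and gamma-counted against a standard dilution of the injectate. Values are %ID/g.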

Plasma [9] = experiment: Retention time in monkey plasma assessed as radioactivity at 15 to 106 MBq after 5 to 60 mins by HPLC analysis; format: ADME, cell-free, Macaca mulatta; settings: rhesus monkey
Bone [10] = experiment: Biodistribution in Sprague-Dawley rat bone at 2.2 MBq/120 uL, iv after 5 mins by gamma counting; format: ADME, organism-based, Bone element; settings: in vivo; outline: as §1
Rattus norvegicus [11] = experiment: Biodistribution in Sprague-Dawley rat fat at 2.2 MBq/120 uL, iv after 60 mins by gamma counting; format: ADME, organism-based, Adipose tissue; settings: in vivo, 1 h; outline: as §1
Blood [12] = experiment: Biodistribution in Sprague-Dawley rat blood at 2.2 MBq/120 uL, iv after 30 mins by gamma counting; format: ADME, organism-based; settings: in vivo, 0.5 h; outline: as §1
Spleen = experiment: Biodistribution in Sprague-Dawley rat spleen at 2.2 MBq/120 uL, iv after 60 mins by gamma counting; format: ADME, organism-based; settings: in vivo, 1 h; outline: as §1
Rattus norvegicus [13] = experiment: Biodistribution in Sprague-Dawley rat total brain at 2.2 MBq/120 uL, iv after 60 mins by gamma counting; format: ADME, organism-based; settings: in vivo, 1 h; outline: as §2
Rattus norvegicus [14] = experiment: Biodistribution in Sprague-Dawley rat fat at 2.2 MBq/120 uL, iv after 30 mins by gamma counting; format: ADME, organism-based, Adipose tissue; settings: in vivo, 0.5 h; outline: as §1
Muscle tissue [15] = experiment: Biodistribution in Sprague-Dawley rat muscle at 2.2 MBq/120 uL, iv after 120 mins by gamma counting; format: ADME, organism-based; settings: in vivo, 2 h; outline: as §1
Blood [16] = experiment: Biodistribution in Sprague-Dawley rat blood at 2.2 MBq/120 uL, iv after 120 mins by gamma counting; format: ADME, organism-based; settings: in vivo, 2 h; outline: as §1
Hippocampus = experiment: Biodistribution in Sprague-Dawley rat hippocampus at 2.2 MBq/120 uL, iv after 5 mins by gamma counting; format: ADME, organism-based; settings: in vivo; outline: as §1
Cortex = experiment: Biodistribution in Sprague-Dawley rat cortex at 2.2 MBq/120 uL, iv after 5 mins by gamma counting; format: ADME, organism-based; settings: in vivo; outline: as §1
Thalamus = experiment: Biodistribution in Sprague-Dawley rat thalamus at 2.2 MBq/120 uL, iv after 5 mins by gamma counting; format: ADME, organism-based; settings: in vivo; outline: as §1
Liver [17] = experiment: Biodistribution in Sprague-Dawley rat liver at 2.2 MBq/120 uL, iv after 60 mins by gamma counting; format: ADME, organism-based; settings: in vivo, 1 h; outline: as §1
Rattus norvegicus [18] = experiment: Biodistribution in Sprague-Dawley rat fat at 2.2 MBq/120 uL, iv after 120 mins by gamma counting; format: ADME, organism-based, Adipose tissue; settings: in vivo, 2 h; outline: as §1
Plasma [19] = experiment: Drug metabolism in Sprague-Dawley rat plasma assessed as radioactivity at 15 to 106 MBq, iv after 5 to 60 mins by HPLC analysis; format: ADME, organism-based
Liver [20] = experiment: Biodistribution in Sprague-Dawley rat liver at 2.2 MBq/120 uL, iv after 5 mins by gamma counting; format: ADME, organism-based; settings: in vivo; outline: as §1
Heart [21] = experiment: Biodistribution in Sprague-Dawley rat heart at 2.2 MBq/120 uL, iv after 120 mins by gamma counting; format: ADME, organism-based; settings: in vivo, 2 h; outline: as §1
Muscle tissue [22] = experiment: Biodistribution in Sprague-Dawley rat muscle at 2.2 MBq/120 uL, iv after 30 mins by gamma counting; format: ADME, organism-based; settings: in vivo, 0.5 h; outline: as §1
Bone [23] = experiment: Biodistribution in Sprague-Dawley rat bone at 2.2 MBq/120 uL, iv after 30 mins by gamma counting; format: ADME, organism-based, Bone element; settings: in vivo, 0.5 h; outline: as §1
Striatum [24] = experiment: Ex-vivo drug uptake in Sprague-Dawley rat striatum at 63 MBq, iv after 60 mins by autoradiography; format: ADME, organism-based; settings: 1 h
Outline: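 One adult male SD rat received ~63.0 MBq by tail vein under anesthesia and was killed at 60 min. The brain was snap-frozen and cut into 100 μm horizontal sections. Sections were exposed to film for 12 h at -80 °C. Striatum-to-cerebellum ratio was quantified over 30 slices.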

Liver [25] = experiment: Biodistribution in Sprague-Dawley rat liver at 2.2 MBq/120 uL, iv after 30 mins by gamma counting; format: ADME, organism-based; settings: in vivo, 0.5 h; outline: as §1
Striatum [26] = experiment: Biodistribution in Sprague-Dawley rat striatum at 2.2 MBq/120 uL, iv after 30 mins by gamma counting; format: ADME, organism-based; settings: in vivo, 0.5 h; outline: as §1
Lung [27] = experiment: Biodistribution in Sprague-Dawley rat lung at 2.2 MBq/120 uL, iv after 120 mins by gamma counting; format: ADME, organism-based; settings: in vivo, 2 h; outline: as §1
Heart [28] = experiment: Biodistribution in Sprague-Dawley rat heart at 2.2 MBq/120 uL, iv after 60 mins by gamma counting; format: ADME, organism-based; settings: in vivo, 1 h; outline: as §1
Bone [29] = experiment: Biodistribution in Sprague-Dawley rat bone at 2.2 MBq/120 uL, iv after 120 mins by gamma counting; format: ADME, organism-based, Bone element; settings: in vivo, 2 h; outline: as §1
Lung [30] = experiment: Biodistribution in Sprague-Dawley rat lung at 2.2 MBq/120 uL, iv after 60 mins by gamma counting; format: ADME, organism-based; settings: in vivo, 1 h; outline: as §1
Cerebellum = experiment: Biodistribution in Sprague-Dawley rat cerebellum at 2.2 MBq/120 uL, iv after 5 mins by gamma counting; format: ADME, organism-based; settings: in vivo; outline: as §1
Muscle tissue [31] = experiment: Biodistribution in Sprague-Dawley rat muscle at 2.2 MBq/120 uL, iv after 5 mins by gamma counting; format: ADME, organism-based; settings: in vivo; outline: as §1
Kidney [32] = experiment: Biodistribution in Sprague-Dawley rat kidney at 2.2 MBq/120 uL, iv after 30 mins by gamma counting; format: ADME, organism-based; settings: in vivo, 0.5 h; outline: as §1
Heart [33] = experiment: Biodistribution in Sprague-Dawley rat heart at 2.2 MBq/120 uL, iv after 5 mins by gamma counting; format: ADME, organism-based; settings: in vivo; outline: as §1
Striatum [34] = experiment: Biodistribution in Sprague-Dawley rat striatum at 2.2 MBq/120 uL, iv after 5 mins by gamma counting; format: ADME, organism-based; settings: in vivo; outline: as §1

O=C(c1ccc(F)cc1)C1CCN(C2Cc3c(cccc3OCC[18F])CC2O)CC1 (single isomer, unassigned; (-))
Drug uptake (Bone [1]): 0.403 % ID/g | Drug uptake (Rattus norvegicus [2]): 0.409 % ID/g | Drug uptake (Pancreas): 0.819 % ID/g | Drug uptake (Blood [3]): 0.209 % ID/g | Drug uptake (Kidney [4]): 2.363 % ID/g | Drug uptake [5]: Not Active | Drug uptake (Lung [6]): 2.255 % ID/g | Drug uptake (Striatum [7]): 0.761 % ID/g | Drug uptake (Rattus norvegicus [8]): 0.684 % ID/g | Retention_time (Plasma [9]): 9 min | Drug uptake (Bone [10]): 0.426 % ID/g | Drug uptake (Rattus norvegicus [11]): 0.548 % ID/g | Drug uptake (Blood [12]): 0.27 % ID/g | Drug uptake (Spleen): 0.505 % ID/g | Drug uptake (Rattus norvegicus [13]): 0.425 % ID/g | Drug uptake (Rattus norvegicus [14]): 0.324 % ID/g | Drug uptake (Muscle tissue [15]): 0.235 % ID/g | Drug uptake (Blood [16]): 0.356 % ID/g | Drug uptake (Hippocampus): 0.645 % ID/g | Drug uptake (Cortex): 0.777 % ID/g | Drug uptake (Thalamus): 0.691 % ID/g | Drug uptake (Liver [17]): 0.456 % ID/g | Drug uptake (Rattus norvegicus [18]): 0.56 % ID/g | Drug metabolism (Plasma [19]): metabolite_detected | Drug uptake (Liver [20]): 1.065 % ID/g | Drug uptake (Heart [21]): 0.336 % ID/g | Drug uptake (Muscle tissue [22]): 0.258 % ID/g | Drug uptake (Bone [23]): 0.369 % ID/g | Drug uptake (Striatum [24]): Active | Drug uptake (Liver [25]): 0.523 % ID/g | Drug uptake (Striatum [26]): 0.886 % ID/g | Drug uptake (Lung [27]): 0.551 % ID/g | Drug uptake (Heart [28]): 0.357 % ID/g | Drug uptake (Bone [29]): 0.537 % ID/g | Drug uptake (Lung [30]): 0.738 % ID/g | Drug uptake (Cerebellum): 0.593 % ID/g | Drug uptake (Muscle tissue [31]): 0.171 % ID/g | Drug uptake (Kidney [32]): 0.883 % ID/g | Drug uptake (Heart [33]): 0.706 % ID/g | Drug uptake (Striatum [34]): 0.782 % ID/g
